Tests used:
Plasmodium falciparum [1] = assay: Antimalarial activity after 48 hrs against chloroquine-sensitive Plasmodium falciparum 3D7 by [3H]hypoxanthine uptake; format: functional, organism-based
In short: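 Asynchronous culture (65-75% rings, 0.5% parasitemia, 2.5% final hematocrit) in RPMI 1640 with 0.5% Albumax II, 0.2% glucose, 0.03% L-glutamine and 5 µM hypoxanthine. Triplicate wells with a 3-fold series of 10.0–0.0412 µg/mL; final DMSO ≤0.01%. 37 °C, 5% CO2: 24 h, then 0.2 µCi/well [3H]hypoxanthine for a further 24 h. Frozen, harvested, scintillation-counted. IC50 from curve fit; mean of 2–3 experiments.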

KB = assay: Cytotoxicity against human KB cells after 48 hrs by alamar blue assay; format: cell-based
Plasmodium falciparum [2] = assay: Antimalarial activity after 48 hrs against chloroquine-resistant Plasmodium falciparum K1 by [3H]hypoxanthine uptake; format: functional, organism-based
In short: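 Asynchronous P. falciparum K1 culture (65-75% ring stage, 0.5% parasitemia; chloroquine, pyrimethamine, cycloguanil resistant) at 2.5% hematocrit in RPMI 1640 with 0.5% Albumax II, glucose, L-glutamine, 5 µM hypoxanthine. Triplicate 3-fold dilutions 10.0–0.0412 µg/mL, DMSO ≤0.01% final, 37 °C, 5% CO2. [3H]-hypoxanthine (0.2 µCi/well) added at 24 h, incorporation counted after further 24 h. IC50 by curve fit, 2–3 experiments.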

[3] = Selectivity index, ratio of IC50 for human KB cells to IC50 for chloroquine-sensitive Plasmodium falciparum 3D7; format: toxicity, cell-based; conditions: read-out: Ratio IC50
In short: (§1)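 KB IC50 divided by the parasite IC50 (K1 or 3D7). KB cells seeded at 4×10^4 cells/mL in RPMI 1640 with 10% heat-inactivated FCS and grown 24 h. Triplicate dilution series then added for 72 h. AlamarBlue for 2–4 h, fluorescence ex 530/em 585 nm, IC50 by curve fit. Podophyllotoxin as positive control.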

[4] = Resistant index, ratio of IC50 for chloroquine-resistant Plasmodium falciparum K1 to IC50 for chloroquine-sensitive Plasmodium falciparum 3D7; format: functional
In short: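 IC50 against K1 divided by IC50 against 3D7 (drug-sensitive NF54 clone). Both from [3H]-hypoxanthine incorporation over 48 h: asynchronous cultures at 0.5% parasitemia, 2.5% hematocrit, 3-fold dilutions 10.0–0.0412 µg/mL in triplicate. Label added at 24 h. Means of 2–3 independent experiments.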

[5] = Selectivity index, ratio of IC50 for human KB cells to IC50 for chloroquine-resistant Plasmodium falciparum K1; format: toxicity, cell-based; conditions: read-out: Ratio IC50; in short: as §1

SMILES | IC50 (Plasmodium falciparum [1]) [nM] | IC50 (KB) [nM] | IC50 (Plasmodium falciparum [2]) [nM] | selectivity ratio [3] | Ratio IC50 [4] | selectivity ratio [5]
O=C(O)c1c(-c2ccc(Cl)cc2)[n+]([O-])c2ccccc2[n+]1[O-] | > 10000 | – | – | – | – | –
Cc1ccc2c(c1)[n+]([O-])c(C#N)c(-c1ccc(F)cc1)[n+]2[O-] | 880 | 11200 | 370 | 12.7 | 0.42 | 30.4
N#Cc1c(-c2ccc(Cl)cc2)[n+]([O-])c2ccc(Cl)cc2[n+]1[O-] | > 5000 | – | – | – | – | –
N#Cc1c(-c2ccc(F)cc2)[n+]([O-])c2ccccc2[n+]1[O-] | 3910 | – | – | – | – | –
N#Cc1c(-c2ccc(OC(F)(F)F)cc2)[n+]([O-])c2ccccc2[n+]1[O-] | 1270 | 2760 | 270 | 2.17 | 0.21 | 10.3
N#Cc1c(-c2ccc(OC(F)(F)F)cc2)[n+]([O-])c2cc(Cl)c(Cl)cc2[n+]1[O-] | > 10000 | – | – | – | – | –
COc1ccc2c(c1)[n+]([O-])c(C#N)c(-c1ccccc1)[n+]2[O-] | 1470 | 10500 | 720 | 7.12 | 0.49 | 14.5
Cc1ccc(-c2c(C#N)[n+]([O-])c3cc(Cl)ccc3[n+]2[O-])cc1 | > 10000 | – | – | – | – | –
COc1ccc(-c2c(C#N)[n+]([O-])c3cc(C)c(C)cc3[n+]2[O-])cc1 | 3020 | – | – | – | – | –
COC(=O)c1ccc(-c2c(C#N)[n+]([O-])c3cc(F)ccc3[n+]2[O-])cc1 | > 20000 | – | – | – | – | –
COC(=O)c1ccc(-c2c(C#N)[n+]([O-])c3cc(C(F)(F)F)ccc3[n+]2[O-])cc1 | 2030 | – | – | – | – | –
CCOC(=O)c1c(-c2ccc(C)cc2)[n+]([O-])c2ccccc2[n+]1[O-] | > 10000 | – | – | – | – | –
COc1ccc(-c2c(C#N)[n+]([O-])c3cc(Cl)ccc3[n+]2[O-])cc1 | > 10000 | – | – | – | – | –
N#Cc1c(-c2ccc(F)cc2)[n+]([O-])c2ccc(C(F)(F)F)cc2[n+]1[O-] | 660 | 2850 | 520 | 4.32 | 0.79 | 5.48
Cc1ccc2c(c1)[n+]([O-])c(C#N)c(-c1ccc(Cl)cc1)[n+]2[O-] | 480 | 9250 | 190 | 19.3 | 0.39 | 49.5
CCN(CC)CCCC(C)Nc1ccnc2cc(Cl)ccc12 (stereo not given) [CHLOROQUINE] | – | 110000 | – | – | – | –
N#Cc1c(-c2ccc(OC(F)(F)F)cc2)[n+]([O-])c2ccc(F)cc2[n+]1[O-] | 1700 | 2610 | > 8000 | 1.54 | – | –
Cc1ccc2c(c1)[n+]([O-])c(C#N)c(-c1ccc(OC(F)(F)F)cc1)[n+]2[O-] | 750 | 8120 | 380 | 10.8 | 0.51 | 21.4
COc1ccc2c(c1)[n+]([O-])c(C#N)c(-c1ccc(Cl)cc1)[n+]2[O-] | 730 | 17500 | 470 | 24 | 0.64 | 37.5
COc1ccc(-c2c(C#N)[n+]([O-])c3cc(F)ccc3[n+]2[O-])cc1 | > 20000 | – | – | – | – | –

SMILES | IC50 (Plasmodium falciparum [1]) [nM] | IC50 (KB) [nM] | IC50 (Plasmodium falciparum [2]) [nM] | selectivity ratio [3] | Ratio IC50 [4] | selectivity ratio [5]
COc1ccc2c(c1)[n+]([O-])c(C#N)c(-c1ccc(F)cc1)[n+]2[O-] | 870 | 18500 | 360 | 21.3 | 0.42 | 50.9
N#Cc1c(-c2ccc(OC(F)(F)F)cc2)[n+]([O-])c2ccc(C(F)(F)F)cc2[n+]1[O-] | 1930 | 13400 | 550 | 6.97 | 0.28 | 24.4
N#Cc1c(-c2ccc(Cl)cc2)[n+]([O-])c2ccccc2[n+]1[O-] | 1010 | 9730 | 410 | 9.63 | 0.41 | 23.6
CCOC(=O)c1c(-c2ccc(Cl)cc2)[n+]([O-])c2ccccc2[n+]1[O-] | > 10000 | – | – | – | – | –
CCOC(=O)c1c(-c2ccccc2)[n+]([O-])c2cc(F)c(F)cc2[n+]1[O-] | > 10000 | – | – | – | – | –
N#Cc1c(-c2ccc(F)cc2)[n+]([O-])c2cc(Cl)c(Cl)cc2[n+]1[O-] | > 10000 | – | – | – | – | –
CCOC(=O)c1c(-c2ccccc2)[n+]([O-])c2ccc(C)cc2[n+]1[O-] | > 10000 | – | – | – | – | –
COc1cc([C@@H]2c3cc4c(cc3[C@H](O)[C@H]3COC(=O)[C@H]23)OCO4)cc(OC)c1OC [PODOFILOX] | – | 3 | – | – | – | –
Cc1ccc(-c2c(C#N)[n+]([O-])c3cc(C)ccc3[n+]2[O-])cc1 | 1300 | 25000 | 950 | 19.2 | 0.73 | 26.2
COC(=O)c1ccc(-c2c(C#N)[n+]([O-])c3ccccc3[n+]2[O-])cc1 | 6540 | – | – | – | – | –
COc1ccc2c(c1)[n+]([O-])c(C#N)c(-c1ccc(C)cc1)[n+]2[O-] | 810 | 17000 | 2290 | 20.9 | 2.83 | 7.39
COc1ccc(-c2c(C#N)[n+]([O-])c3cc(C)ccc3[n+]2[O-])cc1 | 2770 | – | – | – | – | –
N#Cc1c(-c2ccc(F)cc2)[n+]([O-])c2ccc(Cl)cc2[n+]1[O-] | 5830 | – | – | – | – | –
N#Cc1c(-c2ccc(OC(F)(F)F)cc2)[n+]([O-])c2ccc(Cl)cc2[n+]1[O-] | 710 | 2350 | 930 | 3.31 | 1.31 | 2.53
CCOC(=O)c1c(-c2ccccc2)[n+]([O-])c2ccccc2[n+]1[O-] | > 10000 | – | – | – | – | –
Cc1ccc(-c2c(C#N)[n+]([O-])c3cc(C(F)(F)F)ccc3[n+]2[O-])cc1 | 720 | 3170 | 870 | 4.4 | 1.21 | 3.64
CCOC(=O)c1c(-c2ccccc2)[n+]([O-])c2cc(Cl)c(Cl)cc2[n+]1[O-] | > 7000 | – | – | – | – | –
COc1ccc(-c2c(C#N)[n+]([O-])c3cc(OC)ccc3[n+]2[O-])cc1 | 2290 | – | – | – | – | –
N#Cc1c(-c2ccccc2)[n+]([O-])c2ccc(F)cc2[n+]1[O-] | > 10000 | – | – | – | – | –
N#Cc1c(-c2ccccc2)[n+]([O-])c2ccc(Cl)cc2[n+]1[O-] | > 5000 | – | – | – | – | –

SMILES | IC50 (Plasmodium falciparum [1]) [nM] | IC50 (KB) [nM] | IC50 (Plasmodium falciparum [2]) [nM] | selectivity ratio [3] | Ratio IC50 [4] | selectivity ratio [5]
Cc1ccc(-c2c(C#N)[n+]([O-])c3ccccc3[n+]2[O-])cc1 | 3460 | – | – | – | – | –
COC(=O)c1ccc(-c2c(C#N)[n+]([O-])c3cc(OC)ccc3[n+]2[O-])cc1 | 3160 | – | – | – | – | –
N#Cc1c(-c2ccc(Cl)cc2)[n+]([O-])c2ccc(F)cc2[n+]1[O-] | 4210 | – | – | – | – | –
COC(=O)c1ccc(-c2c(C#N)[n+]([O-])c3cc(Cl)ccc3[n+]2[O-])cc1 | > 20000 | – | – | – | – | –
CCOC(=O)c1c(-c2ccccc2)[n+]([O-])c2ccc(OC)cc2[n+]1[O-] | > 10000 | – | – | – | – | –
N#Cc1c(-c2ccc(Cl)cc2)[n+]([O-])c2ccc(C(F)(F)F)cc2[n+]1[O-] | 1560 | 2760 | 1770 | 1.77 | 1.13 | 1.56
N#Cc1c(-c2ccc(F)cc2)[n+]([O-])c2ccc(F)cc2[n+]1[O-] | 5780 | – | – | – | – | –
N#Cc1c(-c2ccccc2)[n+]([O-])c2ccc(C(F)(F)F)cc2[n+]1[O-] | 330 | 2820 | 180 | 8.55 | 0.55 | 15.7
COc1ccc2c(c1)[n+]([O-])c(C#N)c(-c1ccc(OC(F)(F)F)cc1)[n+]2[O-] | 930 | 8250 | 1250 | 8.87 | 1.35 | 6.58
Cc1cc2c(cc1C)[n+]([O-])c(-c1ccc(OC(F)(F)F)cc1)c(C#N)[n+]2[O-] | > 5000 | – | – | – | – | –
Cc1ccc(-c2c(C#N)[n+]([O-])c3cc(F)ccc3[n+]2[O-])cc1 | > 10000 | – | – | – | – | –
N#Cc1c(-c2ccccc2)[n+]([O-])c2ccccc2[n+]1[O-] | 2350 | – | – | – | – | –
COc1ccc(-c2c(C#N)[n+]([O-])c3cc(Cl)c(Cl)cc3[n+]2[O-])cc1 | > 20000 | – | – | – | – | –
CCOC(=O)c1c(-c2ccccc2)[n+]([O-])c2cc(C)c(C)cc2[n+]1[O-] | 1180 | > 60000 | > 10000 | > 50 | – | –
COC(=O)c1ccc(-c2c(C#N)[n+]([O-])c3cc(C)ccc3[n+]2[O-])cc1 | 2150 | – | – | – | – | –
COc1ccc(-c2c(C#N)[n+]([O-])c3cc(C(F)(F)F)ccc3[n+]2[O-])cc1 | 2440 | – | – | – | – | –
COc1ccc(-c2c(C#N)[n+]([O-])c3ccccc3[n+]2[O-])cc1 | 3140 | – | – | – | – | –
Cc1ccc(-c2c(C(=O)O)[n+]([O-])c3ccccc3[n+]2[O-])cc1 | > 10000 | – | – | – | – | –
CCOC(=O)c1c(-c2ccccc2)[n+]([O-])c2ccc(Cl)cc2[n+]1[O-] | 3220 | – | – | – | – | –

— ChEMBL document CHEMBL1140972, “Synthesis and structure-activity relationship of 3-phenylquinoxaline 1,4-di-N-oxide derivatives as antimalarial agents” (Eur J Med Chem, 2008)
